Assay results as given in ChEMBL document CHEMBL2169759, “A new class of selective and potent 7-dehydrocholesterol reductase inhibitors” (J Med Chem, 2012).
Activity calls are given as the source filed them. The rule behind the calls is not given here.

What was measured:
Nakaseomyces glabratus [1] = assay: Antifungal activity against Candida glabrata DSM 11226 after 36 hrs by disc diffusion method; type: organism-based; conditions: in vivo
[2] = Antifungal activity against Hyphopichia burtonii DSM 70663 after 36 hrs by disc diffusion method
Yarrowia lipolytica [3] = assay: Antifungal activity against Yarrowia lipolytica DSM 1345 after 48 hrs; type: organism-based; conditions: in vivo
Outline: (§1)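 MIC against the yeast strains determined according to DIN 58940-84; clotrimazole as positive control.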

[4] = target: T1, 7-dehydrocholesterol reductase (Homo sapiens, UniProt Q9UBM7); assay: Inhibition of […]-mediated cholesterol biosynthesis in human HL60 cells assessed as inhibition of 2-[13C]acetate after 24 hrs GC/MS analysis; type: cell-based, HL-60
T1 sequence (Q9UBM7 whole entry): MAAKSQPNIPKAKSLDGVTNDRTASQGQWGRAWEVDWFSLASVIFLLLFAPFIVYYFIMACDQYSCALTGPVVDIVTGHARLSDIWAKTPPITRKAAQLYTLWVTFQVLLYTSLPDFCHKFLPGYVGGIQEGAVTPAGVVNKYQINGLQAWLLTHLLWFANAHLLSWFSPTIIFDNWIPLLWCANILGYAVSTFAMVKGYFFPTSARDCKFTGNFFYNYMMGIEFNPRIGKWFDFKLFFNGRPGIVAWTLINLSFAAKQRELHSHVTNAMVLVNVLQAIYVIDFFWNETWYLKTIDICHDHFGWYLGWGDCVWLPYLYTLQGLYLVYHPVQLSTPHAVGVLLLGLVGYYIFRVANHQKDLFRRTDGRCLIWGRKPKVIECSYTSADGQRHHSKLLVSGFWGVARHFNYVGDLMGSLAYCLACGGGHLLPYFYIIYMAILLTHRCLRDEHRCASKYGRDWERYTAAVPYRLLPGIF
Outline: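 Whole-cell cholesterol synthesis in HL-60 cells, 24 h with inhibitor and sodium 2-¹³C-acetate; six concentrations plus blank, in triplicate. Newly made labeled cholesterol (m/z 372–379, 462–469) measured by GC-MS against cholestane and normalized to Bradford protein. % inhibition against untreated control fitted to a variable-slope sigmoid, bottom fixed at 0, giving IC50; BM 15.766 as reference.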

[5] = Antifungal activity against Aspergillus brasiliensis DSM 1988 after 36 hrs by disc diffusion method
Saccharomyces cerevisiae [6] = assay: Antimicrobial activity against Saccharomyces cerevisiae DSM 1333 after 48 hrs; type: organism-based; conditions: in vivo; outline: as §1
Escherichia coli = assay: Antibacterial activity against Escherichia coli DSM 426 after 36 hrs by disc diffusion method; type: organism-based; conditions: in vivo
[7] = Antibacterial activity against Staphylococcus equorum DSM 20675 after 36 hrs by disc diffusion method
[8] = Antibacterial activity against Pseudomonas antimicrobica DSM 8361 after 36 hrs by disc diffusion method; conditions: burkholderia gladioli
[9] = Antibacterial activity against Streptococcus entericus DSM 14446 after 36 hrs by disc diffusion method
Saccharomyces cerevisiae [10] = assay: Antifungal activity against Saccharomyces cerevisiae DSM 1333 after 36 hrs by disc diffusion method; type: organism-based; conditions: in vivo
[11] = target: T2, 7-dehydrocholesterol reductase (Homo sapiens) (UniProt Q9UBM7); assay: Inhibition of 7-dehydrocholesterol reductase in human HL60 cells assessed as accumulation of 7-dehydrocholesterol at 1 uM after 24 hrs by GC/MS analysis; type: cell-based; conditions: HL-60
T2 sequence (whole entry): T1 sequence (Q9UBM7 whole entry)
Outline: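 HL-60 cells (1 × 10⁶) in lipid-free HL-60 medium given inhibitor at 50 μM or 1 μM (ethanol blank) for 24 h at 37 °C, 5% CO2. Pellet saponified in 1 M NaOH, 1 h at 70 °C, then TBME microextraction with cholestane internal standard. GC-MS sterol pattern compared with blanks and with AY 9944 and BM 15.766 references.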

Yarrowia lipolytica [12] = assay: Antifungal activity against Yarrowia lipolytica DSM 1345 after 36 hrs by disc diffusion method; type: organism-based; conditions: in vivo
Nakaseomyces glabratus [13] = assay: Antifungal activity against Candida glabrata DSM 11226 after 48 hrs; type: organism-based; conditions: in vivo; outline: as §1
HL-60 = assay: Cytotoxicity against human HL60 cells after 24 hrs by MTT assay; type: cell-based; conditions: HL-60, 24 h
Outline: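 MTT colorimetric assay on HL-60 promyelocytic leukemia cells (RPMI 1640, 10% FBS, no antibiotics, 37 °C, 5% CO2) as a preliminary screen for unspecific cytotoxicity; cisplatin as reference.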

[14] = target: T2, 7-dehydrocholesterol reductase (Homo sapiens); assay: Ratio of BM15.766 IC50 to compound IC50 for […]-mediated cholesterol biosynthesis in human HL60 cells; type: cell-based; conditions: HL-60

- MIC (Yarrowia lipolytica [3]): > 20 µg/mL
- IC50 [4]: 2.3 nM
- MIC (Saccharomyces cerevisiae [6]): > 20 µg/mL
- 7-DHCR inhibition (active/not active) [11]: Active
- MIC (Nakaseomyces glabratus [13]): > 20 µg/mL
- Ratio IC50 [14]: 200
SMILES: COc1cc2c(cc1O)CCN(CCc1ccc(Cl)cc1)C2
- Activity (Nakaseomyces glabratus [1]): Non-toxic
- Activity [2]: Non-toxic
- Activity [5]: Non-toxic
- Activity (Escherichia coli): Non-toxic
- Activity [7]: Non-toxic
- Activity [8]: Non-toxic
- Activity [9]: Non-toxic
- Activity (Saccharomyces cerevisiae [10]): Non-toxic
- Activity (Yarrowia lipolytica [12]): Non-toxic
- IC50 (HL-60): > 50000 nM
